The text below walks through data of ChEMBL document CHEMBL2424619, “Small-molecule ligands of methyl-lysine binding proteins: optimization of selectivity for L3MBTL3” (J Med Chem, 2013).

pIC50: −log10 of the molar value.

Assay [1] addresses MBT domain-containing protein 1 (Homo sapiens, UniProt Q05BQ5). The experiment in a line: Inhibition of MBTD1 (unknown origin) after 30 mins by AlphaScreen assay. Put shortly:
(§1)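 AlphaScreen competition with histone peptide. Compounds in 3-fold, 10-point dilutions, top 10 or 30 μM; buffer 20 mM Tris pH 8.0, 25 mM NaCl, 2 mM DTT, 0.05% Tween-20. Protein-peptide mix 30 min RT, then streptavidin donor plus nickel-chelate acceptor beads (GST acceptor beads for GST-tagged PHF23, JARID1A) 30 min RT dark. Protein-free His6-biotin peptide counterscreen.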
In general terms: Alpha assays give light when donor and acceptor beads are brought close together.

Assay [2] concerns the target T1, E3 ubiquitin-protein ligase UHRF1 (Homo sapiens, UniProt Q96T88).
T1 sequence (Q96T88 whole entry): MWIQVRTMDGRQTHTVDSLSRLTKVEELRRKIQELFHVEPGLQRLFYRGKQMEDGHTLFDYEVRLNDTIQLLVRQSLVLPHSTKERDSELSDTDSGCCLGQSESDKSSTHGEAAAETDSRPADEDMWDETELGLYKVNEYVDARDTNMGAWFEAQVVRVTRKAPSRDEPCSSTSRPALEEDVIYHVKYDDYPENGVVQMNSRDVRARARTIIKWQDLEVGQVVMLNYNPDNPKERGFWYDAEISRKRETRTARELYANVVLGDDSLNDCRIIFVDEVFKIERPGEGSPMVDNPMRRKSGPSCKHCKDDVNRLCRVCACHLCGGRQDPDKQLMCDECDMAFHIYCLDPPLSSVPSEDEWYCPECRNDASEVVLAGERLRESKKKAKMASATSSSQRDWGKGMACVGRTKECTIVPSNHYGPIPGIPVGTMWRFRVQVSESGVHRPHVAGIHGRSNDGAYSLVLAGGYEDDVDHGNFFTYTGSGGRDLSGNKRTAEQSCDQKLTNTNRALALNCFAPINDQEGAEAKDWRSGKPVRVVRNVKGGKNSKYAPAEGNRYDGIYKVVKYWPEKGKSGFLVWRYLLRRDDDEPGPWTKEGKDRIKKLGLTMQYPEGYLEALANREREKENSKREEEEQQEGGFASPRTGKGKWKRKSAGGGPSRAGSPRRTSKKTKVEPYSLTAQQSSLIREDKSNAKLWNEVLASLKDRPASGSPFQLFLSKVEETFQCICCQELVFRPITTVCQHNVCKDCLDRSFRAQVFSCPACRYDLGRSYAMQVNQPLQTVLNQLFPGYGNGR
As to the kind of experiment: Inhibition of UHRF1 (unknown origin) after 30 mins by AlphaScreen assay. The method in brief:
(§2)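 AlphaScreen competition with histone peptide. Compounds in 3-fold, 10-point dilutions, top 10 or 30 μM; buffer 20 mM Tris pH 8.0, 25 mM NaCl, 2 mM DTT, 0.05% Tween-20. Protein-peptide mix 30 min RT, then streptavidin donor plus nickel-chelate acceptor beads (GST acceptor beads for GST-tagged PHF23, JARID1A) 30 min RT dark. […] Protein-free His6-biotin peptide counterscreen.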

A further assay has as its target PHD finger protein 23 (Homo sapiens, UniProt Q9BUL5). The experiment in a line: Inhibition of PHF23 (unknown origin) after 30 mins by AlphaScreen assay. Put shortly:
as §1

In a further assay the target is TP53-binding protein 1 (Homo sapiens, UniProt Q12888). As to the kind of experiment: Inhibition of 53BP1 (unknown origin) after 30 mins by AlphaScreen assay. The method in brief: as §2
Assay [3] deals with T2, Chromobox protein homolog 7 (Homo sapiens, UniProt O95931).
T2 sequence (O95931 whole entry): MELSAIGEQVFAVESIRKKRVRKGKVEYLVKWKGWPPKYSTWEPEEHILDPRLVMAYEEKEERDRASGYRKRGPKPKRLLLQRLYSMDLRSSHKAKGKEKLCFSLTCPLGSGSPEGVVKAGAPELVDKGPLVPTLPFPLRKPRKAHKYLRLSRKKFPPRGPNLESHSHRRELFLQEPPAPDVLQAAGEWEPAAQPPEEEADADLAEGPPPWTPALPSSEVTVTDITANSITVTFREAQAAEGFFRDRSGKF
As to the kind of experiment: Inhibition of CBX7 (unknown origin) after 30 mins by AlphaScreen assay. Put shortly: as §1

TP53-binding protein 1, sequence (Q12888 whole entry): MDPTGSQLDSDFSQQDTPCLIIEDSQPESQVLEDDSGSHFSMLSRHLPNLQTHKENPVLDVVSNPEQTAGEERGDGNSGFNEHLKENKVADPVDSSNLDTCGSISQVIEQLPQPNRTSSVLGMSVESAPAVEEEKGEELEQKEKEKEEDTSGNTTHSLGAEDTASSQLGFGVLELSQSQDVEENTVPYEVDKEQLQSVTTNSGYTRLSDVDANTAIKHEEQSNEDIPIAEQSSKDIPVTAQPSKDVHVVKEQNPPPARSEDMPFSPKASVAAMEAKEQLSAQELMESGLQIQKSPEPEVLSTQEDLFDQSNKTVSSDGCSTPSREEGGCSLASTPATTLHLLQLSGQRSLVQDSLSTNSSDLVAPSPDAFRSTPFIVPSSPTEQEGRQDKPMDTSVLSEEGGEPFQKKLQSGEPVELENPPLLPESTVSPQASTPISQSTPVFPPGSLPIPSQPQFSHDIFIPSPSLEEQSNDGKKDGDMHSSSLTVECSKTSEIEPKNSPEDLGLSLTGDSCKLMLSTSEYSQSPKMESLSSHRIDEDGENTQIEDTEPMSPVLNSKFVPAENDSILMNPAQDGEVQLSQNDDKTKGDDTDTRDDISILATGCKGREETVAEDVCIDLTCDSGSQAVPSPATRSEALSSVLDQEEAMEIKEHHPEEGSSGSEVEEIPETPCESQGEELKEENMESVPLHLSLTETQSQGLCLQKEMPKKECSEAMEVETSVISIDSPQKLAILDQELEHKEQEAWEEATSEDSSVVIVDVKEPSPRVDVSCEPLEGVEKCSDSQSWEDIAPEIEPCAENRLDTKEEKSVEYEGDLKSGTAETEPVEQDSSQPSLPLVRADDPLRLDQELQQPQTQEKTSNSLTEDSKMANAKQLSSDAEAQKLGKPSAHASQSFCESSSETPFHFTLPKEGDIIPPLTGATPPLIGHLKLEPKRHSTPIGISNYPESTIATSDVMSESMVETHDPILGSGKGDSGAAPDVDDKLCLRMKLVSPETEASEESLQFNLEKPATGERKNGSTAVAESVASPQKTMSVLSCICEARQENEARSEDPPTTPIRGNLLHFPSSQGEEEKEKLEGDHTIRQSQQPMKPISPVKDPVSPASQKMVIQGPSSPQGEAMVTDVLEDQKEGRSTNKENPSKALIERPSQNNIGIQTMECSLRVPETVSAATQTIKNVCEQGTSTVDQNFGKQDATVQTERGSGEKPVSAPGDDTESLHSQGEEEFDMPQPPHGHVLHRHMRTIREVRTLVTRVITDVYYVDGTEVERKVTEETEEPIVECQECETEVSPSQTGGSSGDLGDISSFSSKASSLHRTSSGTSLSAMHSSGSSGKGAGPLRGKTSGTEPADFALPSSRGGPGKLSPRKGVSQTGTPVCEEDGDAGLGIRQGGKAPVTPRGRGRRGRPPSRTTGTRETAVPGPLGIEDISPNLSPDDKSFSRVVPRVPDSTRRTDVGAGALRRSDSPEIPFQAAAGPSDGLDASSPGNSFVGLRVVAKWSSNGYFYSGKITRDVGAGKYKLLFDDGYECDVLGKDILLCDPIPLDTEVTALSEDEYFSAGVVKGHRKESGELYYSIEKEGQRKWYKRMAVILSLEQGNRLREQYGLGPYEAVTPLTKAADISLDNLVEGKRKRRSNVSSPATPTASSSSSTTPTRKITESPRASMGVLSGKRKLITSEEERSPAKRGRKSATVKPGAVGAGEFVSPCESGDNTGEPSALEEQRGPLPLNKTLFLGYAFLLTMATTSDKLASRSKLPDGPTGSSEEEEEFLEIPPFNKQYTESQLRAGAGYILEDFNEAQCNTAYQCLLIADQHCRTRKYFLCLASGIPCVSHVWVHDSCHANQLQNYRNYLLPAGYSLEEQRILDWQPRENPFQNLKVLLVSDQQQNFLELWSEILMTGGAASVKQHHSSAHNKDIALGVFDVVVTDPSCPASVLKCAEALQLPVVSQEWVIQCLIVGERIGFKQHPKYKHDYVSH
PHD finger protein 23, sequence (Q9BUL5 whole entry): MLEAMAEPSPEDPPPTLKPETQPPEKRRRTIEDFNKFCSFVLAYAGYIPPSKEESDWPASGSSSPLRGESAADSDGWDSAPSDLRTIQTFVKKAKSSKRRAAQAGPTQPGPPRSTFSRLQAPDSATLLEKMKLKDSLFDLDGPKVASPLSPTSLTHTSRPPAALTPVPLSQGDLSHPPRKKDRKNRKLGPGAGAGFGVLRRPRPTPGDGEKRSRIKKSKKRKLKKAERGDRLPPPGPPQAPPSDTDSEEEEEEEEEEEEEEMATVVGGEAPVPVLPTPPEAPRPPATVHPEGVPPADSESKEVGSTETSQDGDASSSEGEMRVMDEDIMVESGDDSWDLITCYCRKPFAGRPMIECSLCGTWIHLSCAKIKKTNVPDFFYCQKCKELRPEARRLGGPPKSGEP
MBT domain-containing protein 1, sequence (Q05BQ5 whole entry, the tested form may be a part): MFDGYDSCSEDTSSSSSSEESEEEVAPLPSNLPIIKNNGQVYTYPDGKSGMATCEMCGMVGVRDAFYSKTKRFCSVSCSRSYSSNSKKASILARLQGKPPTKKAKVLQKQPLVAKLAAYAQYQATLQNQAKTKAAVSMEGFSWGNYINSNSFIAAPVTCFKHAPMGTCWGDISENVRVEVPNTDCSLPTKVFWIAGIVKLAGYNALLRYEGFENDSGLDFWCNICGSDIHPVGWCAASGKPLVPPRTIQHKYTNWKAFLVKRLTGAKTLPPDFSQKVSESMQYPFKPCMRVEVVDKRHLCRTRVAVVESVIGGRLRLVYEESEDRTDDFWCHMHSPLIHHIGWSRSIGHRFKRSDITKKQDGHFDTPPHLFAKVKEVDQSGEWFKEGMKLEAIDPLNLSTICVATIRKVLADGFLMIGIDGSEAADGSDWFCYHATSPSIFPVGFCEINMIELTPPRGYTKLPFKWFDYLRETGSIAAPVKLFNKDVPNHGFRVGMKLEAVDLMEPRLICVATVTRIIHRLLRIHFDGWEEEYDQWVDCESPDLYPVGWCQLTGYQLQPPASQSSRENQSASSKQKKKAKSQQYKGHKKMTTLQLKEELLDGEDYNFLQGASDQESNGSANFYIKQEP

What is called pIC50 is the negative decadic logarithm of the IC50, by convention in mol/L. For `O=C(c1ccc(C(=O)N2CC3CNCC3C2)cc1)N1CCC(N2CCCC2)CC1` (stereo not given), the negative-log IC50 (pIC50) (in assay [1]; in assay [2]; on PHD finger protein 23; at TP53-binding protein 1; in assay [3]) was less than 5.00 in each case.
With `O=C(c1ccc(C(=O)N2CCCC(N3CCCC3)CC2)cc1)N1CCCC(N2CCCC2)CC1` (stereo not given), the negative-log IC50 (pIC50) (in assay [1]; in assay [2]; against PHD finger protein 23; on TP53-binding protein 1; in assay [3]) was less than 5.00 each time.
As for `O=C(c1ccc2cc(C(=O)N3CCC(N4CCCC4)CC3)ccc2c1)N1CCC(N2CCCC2)CC1`, the negative logarithm of the IC50 (pIC50) (in assay [1]; in assay [2]; against PHD finger protein 23; at TP53-binding protein 1; in assay [3]) was less than 5.00 in each case.
As for `O=C(c1ccc(C(=O)N2CCC(N3CCOCC3)CC2)cc1)N1CCC(N2CCCC2)CC1`, the pIC50 (in assay [1]; in assay [2]; on PHD finger protein 23; at TP53-binding protein 1; in assay [3]) was less than 5.00 throughout.
As to `CCN1Cc2ccc(NC(=O)c3ccc(C(=O)N4CCC(C5CCCN5)CC4)cc3Nc3ccccc3)cc2C1` (stereo not given), the pIC50 in assay [1] is 5.46; in assay [2] it was less than 5.00; on PHD finger protein 23 it was less than 5.00; on TP53-binding protein 1, 5.46; in assay [3], less than 5.00.
Turning to `O=C(c1ccccc1C(=O)N1CCC(N2CCCC2)CC1)N1CCC(N2CCCC2)CC1`, the negative logarithm of the IC50 (pIC50) was less than 5.00 in assay [1]; less than 5.00 in assay [2]; less than 5.00 against PHD finger protein 23; 5.33 at TP53-binding protein 1; less than 5.00 in assay [3].
Consider `O=C(c1ccc(C(=O)N2CCC3(CCNC3)C2)cc1)N1CCC(N2CCCC2)CC1` (stereo not given), for which the pIC50 (in assay [1]; in assay [2]; at PHD finger protein 23; at TP53-binding protein 1; in assay [3]) was less than 5.00 each time.
Consider `O=C(c1ccc(C(=O)N2CCC(N3CCCC3)C2)cc1)N1CCC(N2CCCC2)CC1` (stereo not given), for which the pIC50 (in assay [1]; in assay [2]; on PHD finger protein 23; on TP53-binding protein 1; in assay [3]) was less than 5.00 in each case.
On to `O=C(c1ccc(CN2CCC(N3CCCC3)CC2)cc1)N1CCC(N2CCCC2)CC1`, for which the pIC50 in assay [1] is 5.09; in assay [2], less than 5.00; on PHD finger protein 23, less than 5.00; at TP53-binding protein 1, less than 5.00; in assay [3], less than 5.00.
As to `O=C(c1ccc(C(=O)N2CCC3(CCNC3)CC2)cc1)N1CCC(N2CCCC2)CC1`, the negative-log IC50 (pIC50) (in assay [1]; in assay [2]; against PHD finger protein 23; at TP53-binding protein 1; in assay [3]) was less than 5.00 throughout.
As for `O=C(NCCCN1CCCC1)c1ccc(C(=O)N2CCC(N3CCCC3)CC2)cc1`, the pIC50 (in assay [1]; in assay [2]; on PHD finger protein 23; at TP53-binding protein 1; in assay [3]) was less than 5.00 throughout.
Turning to `O=C(c1ccc(C(=O)N2CCC(C3CCCN3)CC2)cc1)N1CCC(C2CCCN2)CC1` (stereo not given), the pIC50 is 5.40 in assay [1]; less than 5.00 in assay [2]; less than 5.00 on PHD finger protein 23; less than 5.00 on TP53-binding protein 1; less than 5.00 in assay [3].
For `O=C(c1ccc(C(=O)N2CC(N3CCCC3)C2)cc1)N1CCC(N2CCCC2)CC1`, the pIC50 (in assay [1]; in assay [2]; on PHD finger protein 23; on TP53-binding protein 1; in assay [3]) was less than 5.00 throughout.
Take `O=C(c1ccc(C(=O)N2CCC(N3CCCC3)CC2)c2ccccc12)N1CCC(N2CCCC2)CC1`: the pIC50 in assay [1] was 5.24; in assay [2], less than 5.00; against PHD finger protein 23, less than 5.00; on TP53-binding protein 1 it was 4.97; in assay [3] it was less than 5.00.
Turning to `O=C(c1c(F)c(F)c(C(=O)N2CCC(N3CCCC3)CC2)c(F)c1F)N1CCC(N2CCCC2)CC1`, the pIC50 (in assay [1]; in assay [2]; on PHD finger protein 23; at TP53-binding protein 1; in assay [3]) was less than 5.00 throughout.
As for `C[N+]1(C2CCN(C(=O)c3ccc(C(=O)N4CCC(N5CCCC5)CC4)cc3)CC2)CCCC1`, the negative logarithm of the IC50 (pIC50) (in assay [1]; in assay [2]; against PHD finger protein 23; at TP53-binding protein 1; in assay [3]) was less than 5.00 throughout.
In the case of `O=C(c1ccc(C(=O)N2CCC(N3CCCC3)CC2)c(-c2ccccc2)c1)N1CCC(N2CCCC2)CC1`, the pIC50 (in assay [1]; in assay [2]; against PHD finger protein 23; on TP53-binding protein 1; in assay [3]) was less than 5.00 each time.
As to `O=C(c1ccc(C(=O)N2CCC(N3CCCC3)CC2)cc1)N1CCC(C2CCNCC2)CC1`, the pIC50 (in assay [1]; in assay [2]; against PHD finger protein 23; on TP53-binding protein 1; in assay [3]) was less than 5.00 each time.
Turning to `CN(C)C1CCN(C(=O)c2ccc(C(=O)N3CCC(N(C)C)CC3)cc2)CC1`, the pIC50 (in assay [1]; in assay [2]; against PHD finger protein 23; on TP53-binding protein 1; in assay [3]) was less than 5.00 throughout.
Turning to `O=C(c1ccc(C(=O)N2CCC(N3CCCC3)CC2)c(NCc2ccccc2)c1)N1CCC(N2CCCC2)CC1`, the pIC50 is less than 5.00 in assay [1]; less than 5.00 in assay [2]; less than 5.00 against PHD finger protein 23; 5.06 on TP53-binding protein 1; less than 5.00 in assay [3].
`O=C(c1ccc(C(=O)N2CCC(N3CCCC3)CC2)s1)N1CCC(N2CCCC2)CC1`: the negative logarithm of the IC50 (pIC50) (in assay [1]; in assay [2]; on PHD finger protein 23; at TP53-binding protein 1; in assay [3]) was less than 5.00 each time.
`CCN1Cc2ccc(NC(=O)c3ccc(C(=O)N4CC5CCC(C4)C5N4CCCC4)cc3)cc2C1` (stereo not given): the pIC50 (in assay [1]; in assay [2]; on PHD finger protein 23; at TP53-binding protein 1; in assay [3]) was less than 5.00 in each case.
